Source: PubChem (several laboratories)
CHOP inh: inhibitors of CHOP promoter induction, primary screen, cell-based, unfolded protein response, luciferase reporter | CHO-K1 CHOP-promoter luciferase, tunicamycin-induced, 15-18 h | inhibition, % at 10 µM | AID 2732, 2010 | 220,000 compounds, 3.8% hits;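 active = compounds that reduced the stress-induced luciferase reporter signal by more than about 70% of percent inhibition, limit read from the data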
iPSC survival up: enhancers of single-cell hiPSC survival, primary screen, ATPlite luminescence; 360,000 compounds, 0.044% hits; survival enhancement, % at 20 µM; 100% = ROCK inhibitor wells, 0% = DMSO; AID 602274, 2012; in the data active = survival enhancement above about 18%;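 note: cells exposed to compounds for 16 hours before the ATP read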
H9c2 protect: cardioprotection against H2O2-induced cell death, primary screen, uHTS, H9c2 cells, ATPLite luminescence; H9c2 cardiomyocytes, H2O2 injury protection, 2 h; 360,000 compounds, 0.63% hits; protection from H2O2 cell death, % at 20 µM;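 active = compounds giving at least 50% protection of heart cells from peroxide-induced death in the single-dose screen, raw or plate-pattern-corrected value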
UPR XBP1 act: activators of adaptive XBP1 UPR arm, primary screen, cell-based, CHO-XBP1 luciferase reporter, luminescence, uHTS; activation, % at 20 µM; 330,000 compounds, 0.33% hits; IRE1-XBP1 UPR activation; percent of tunicamycin response, DMSO as zero;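 active = versus positive control, 20 µM dose yields 30% or more activation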
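incubation = overnight seeding at 37 °C, 6 h compound treatment at 37 °C | assay system = CHO-XBP1 cells stably carrying IRE1-XBP1-driven luciferase reporter | input = 1000 cells per well | detection = luciferase luminescence | dosing = single point, 20 µM final compound, 1% DMSO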
CHOP UPR activ: activators of apoptotic CHOP UPR arm, primary screen, cell-based, CHO-CHOP luciferase reporter, luminescence, uHTS; UPR activation; percent of tunicamycin response over DMSO baseline; activation, % at 10 µM; AID 449763, 2010; 330,000 compounds, 0.34% hits;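 active = at 10 µM dose, activation of 40% or more, normalized to positive control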
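Assay system: CHO-CHOP cells, stable luciferase reporter of PERK-eIF2a-CHOP signalling / Buffer or medium: F12 plus 10% serum / Compound dosing: one dose, 10 µM in 0.5% DMSO / Times: 6 h compound treatment, 37 °C / Technique: luciferase luminescence / Read-out: % reporter activation, DMSO baseline versus tunicamycin full activation / Benchmarks: tunicamycin and DMSO controls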
CHOP confirm: retest of CHOP induction inhibitors, confirmation, cell-based; shares compounds with CHOP inh; CHO-CHOP promoter luciferase reporter, tunicamycin-induced, luminescence; inhibition, % at 10 µM; 2,100 compounds, 45% hits;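 active = mean of three repeat readings of reporter signal inhibition above a set limit, cut at about 70% in these data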
Large screens that a line does not name were inactive (follow-up assays come after a bar, where shown). Only a selection was taken, and hits are over-represented in it overall.

COc1ccc(C(=O)/C=C/C(=O)N(Cc2ccc(F)cc2)C(C(=O)NC2CCCCC2)c2ccncc2)c(O)c1 (stereo not given)	none
CC1Oc2ccc(C#N)cc2N(Cc2cccc(F)c2)C1=O (stereo not given)	none (no result: CHOP inh, UPR XBP1 act, CHOP UPR activ)
Cc1ccc(NC(=O)CCSc2nnc(C)o2)cc1	none (no result: CHOP inh)
CCCOc1ccc(N2C(=O)CC(SC(=NC)Nc3ccc(F)cc3)C2=O)cc1 (stereo not given)	CHOP inh 100 | CHOP confirm 100
CC(C)(C)c1cc(S(=O)(=O)CCc2ccccn2)cc(C(C)(C)C)c1F	CHOP inh 97 | CHOP confirm 131
COC(=O)CCn1nnc(-c2cccs2)n1	none
c1ccc(CNc2nc(NCc3ccccc3)c3sccc3n2)cc1	none (no result: CHOP inh, UPR XBP1 act, CHOP UPR activ)
O=C1c2ccccc2C(c2nc3ccccc3[nH]2)N1c1ccccn1 (stereo not given)	none (no result: CHOP inh, UPR XBP1 act, CHOP UPR activ)
CC1=CC(C)(C)Nc2ccc(OC(=O)CCN3C(=O)c4ccccc4C3=O)cc21	CHOP inh 108 | CHOP confirm inactive
CCOc1ccc(C(=O)C(CCC(CN(C)C)C(=O)c2ccc(OCC)cc2)CN(C)C)cc1 (stereo not given)	CHOP inh 106 (no result: UPR XBP1 act, CHOP UPR activ) | CHOP confirm 76
Cc1[nH]c2ccccc2c1C(=O)COC(=O)C1CC(=O)N(Cc2ccccc2)C1 (stereo not given)	none
COc1ccc(-c2cc3c(c4c2ccn4C)C2CCC3C2)cc1OC (stereo not given)	none (no result: CHOP inh, UPR XBP1 act, CHOP UPR activ)
Cc1cc(NC(=O)C2CCCCC2)n(-c2nc3ccccc3[nH]2)n1	CHOP inh 102 | CHOP confirm inactive
CC(NO)/C(=N\O)c1cccs1 (stereo not given)	CHOP inh 106 | CHOP confirm inactive
COC(=O)c1ccccc1NC1=C/C(=N\S(=O)(=O)c2ccc(C(=O)O)cc2)c2ccccc2C1=O	none (no result: CHOP inh)
C[C@H](O)[C@@H]1CN2CCc3c([nH]c4ccccc34)[C@@H]2C[C@@H]1N(C)C(=O)OCc1ccccc1	none (no result: CHOP inh, UPR XBP1 act, CHOP UPR activ)
CCn1c(=O)c(C(=O)NNS(=O)(=O)c2ccc(Br)cc2)c(O)c2ccccc21	CHOP inh 105 | CHOP confirm inactive
CCOC(=O)C1=C(C)N=C2SC(C(=O)OC)=CC(=O)N2C1c1cccc(OC)c1 (stereo not given)	none
C=CCc1cccc(/C=N/NC(=O)CCC(=O)Nc2ccc(C)cc2)c1O	CHOP inh 98 | CHOP confirm inactive
CC(C)(CC(=O)c1ccccc1)CC(=O)c1ccccc1	none (no result: CHOP inh, UPR XBP1 act, CHOP UPR activ)
CCCCn1nnnc1C(c1cc2ccccc2o1)N(Cc1ccccc1)Cc1ccccc1 (stereo not given)	none (no result: CHOP inh, H9c2 protect, UPR XBP1 act, CHOP UPR activ)
O=C(NCC1CCCO1)c1ccc2c(=O)n(Cc3ccc(Cl)cc3)c(=S)[nH]c2c1 (stereo not given)	CHOP inh 103 | CHOP confirm inactive
CC(=O)NS(=O)(=O)c1ccc(NC(=S)NC(=O)COc2ccccc2C)cc1	none
O=C(O)CCN1C(=O)/C(=C/c2cn(-c3ccccc3)nc2-c2cccs2)SC1=S	CHOP inh 102 | CHOP confirm inactive
OC(COC(c1ccccc1)c1ccccc1)CN1CCN(c2ccccn2)CC1 (stereo not given)	none
COc1ccc(CC(=O)Nc2cccc(-c3nnc(-c4ccccc4)o3)c2)cc1OC	none (no result: CHOP inh, UPR XBP1 act, CHOP UPR activ)
COc1cccc2sc(NC(=O)c3ccc(Br)s3)nc12	CHOP inh 104 | CHOP confirm inactive
O=C(Nc1c(-c2cccs2)nc2ccccn12)c1ccccc1F	none
CCCCCCCCCC(=O)NC(CN1CCOCC1)[C@H](O)c1ccccc1 (stereo not given in full)	none (no result: iPSC survival up, H9c2 protect, UPR XBP1 act, CHOP UPR activ)
CCCCCCCCCS(=O)(=O)N/N=C/c1cccc([N+](=O)[O-])c1	CHOP inh 99 | CHOP confirm 97
CC(C)c1ccccc1NC(=O)COc1ccc(C(=O)NCCc2ccccc2)cc1	CHOP inh 107 | CHOP confirm inactive
Cc1ccc(-c2ccc(/C=C3/NC(=O)NC3=O)o2)cc1[N+](=O)[O-]	CHOP inh 98 (no result: UPR XBP1 act, CHOP UPR activ) | CHOP confirm inactive
O=C(CCl)Nc1cccc(-c2cnc3ccccc3n2)c1	none (no result: CHOP inh) | CHOP confirm 84
CCCOc1ccccc1C(=O)N1CCNC(=O)C1CC(=O)OC(C)C (stereo not given)	none (no result: CHOP inh)
